Several values for one entry are separate records, joined by “and”; a condition that tells them apart may be missing. Equal entries are not always repeated.
System: Fibroblast
Assay: Multiplex assay against human fibroblast
Format: toxicity, cell-based
Procedure, shortened: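 Live cells were stained at seeding with Hoechst33342, BioTracker Green Microtubule Cytoskeleton Dye, MitoTracker Red and Annexin V Alexa Fluor 680. Following compound addition, they were imaged on a CQ1 microscope at 37°C and 5% CO2 and gated by CellPathfinder machine learning into Hoechst high-intensity objects or normal cells, with normal cells split into healthy, pyknosed or fragmented nuclei and pyknosed cells into mitotic or apoptotic. Tubulin, mitochondrial-mass and membrane-permeability phenotypes are per cents of healthy-nucleus cells.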

[1] = 12 h, 1 µM, compound concentration 1 uM
[2] = 12 h, 10 µM, compound concentration 10 uM
[3] = 24 h, 1 µM, compound concentration 1 uM
[4] = 24 h, 10 µM, compound concentration 10 uM
[5] = 48 h, 1 µM, compound concentration 1 uM
[6] = 48 h, 10 µM, compound concentration 10 uM

C=CC(=O)Nc1cc(Nc2nccc(-n3cc(CN(C)C)c(-c4ccccc4)n3)n2)c(OC)cc1N1CCOCC1 [LAZERTINIB]
Population Fragmented Nuclei (%) [1]: 17.06% and 10.42% | Population Healthy Nuclei (%) [1]: 39.41% and 72.59% | Population Hoechst High Intensity Objects (%) [1]: 0% | Population Membrane Permeable-Phenotype (%) [1]: 5.97% and 4.26% | Population Mitochondria Different-Phenotype (%) [1]: 13.43% and 12.77% | Population Mitotic Cells (%) [1]: 97.3% and 84.09% | Population Normal (%) [1]: 100% | Population Pyknosed Nuclei (%) [1]: 43.53% and 16.99% | Population Tubulin-Different-Phenotype (%) [1]: 26.87% and 71.81% | Total Cell Count [1]: 170 and 259 | Population Apoptotic (%) [2]: 18.84% and 24.56% | Population Fragmented Nuclei (%) [2]: 21.15% and 12.73% | Population Healthy Nuclei (%) [2]: 34.62% and 72.47% | Population Hoechst High Intensity Objects (%) [2]: 0% | Population Membrane Permeable-Phenotype (%) [2]: 1.85% and 8.24% | Population Mitochondria Different-Phenotype (%) [2]: 48.15% and 27.24% | Population Mitotic Cells (%) [2]: 81.16% and 75.44% | Population Normal (%) [2]: 100% | Population Pyknosed Nuclei (%) [2]: 44.23% and 14.81% | Population Tubulin-Different-Phenotype (%) [2]: 55.56% and 80.65% | Total Cell Count [2]: 156 and 385 | Population Fragmented Nuclei (%) [3]: 8.12% and 9.88% | Population Healthy Nuclei (%) [3]: 60.62% and 75.1% | Population Hoechst High Intensity Objects (%) [3]: 0% | Population Membrane Permeable-Phenotype (%) [3]: 6.19% and 3.68% | Population Mitochondria Different-Phenotype (%) [3]: 23.71% and 17.89% | Population Mitotic Cells (%) [3]: 90% and 52.63% | Population Normal (%) [3]: 100% | Population Pyknosed Nuclei (%) [3]: 31.25% and 15.02% | Population Tubulin-Different-Phenotype (%) [3]: 34.02% and 66.32% | Total Cell Count [3]: 160 and 253 | Population Apoptotic (%) [4]: 52.31% and 34.69% | Population Healthy Nuclei (%) [4]: 37.75% and 81.53% | Population Hoechst High Intensity Objects (%) [4]: 0% | Population Membrane Permeable-Phenotype (%) [4]: 5.26% and 2.72% | Population Mitochondria Different-Phenotype (%) [4]: 43.86% and 34.14% | Population Mitotic Cells (%) [4]: 47.69% and 65.31% | Population Normal (%) [4]: 100% | Population Tubulin-Different-Phenotype (%) [4]: 57.89% and 76.44% | Total Cell Count [4]: 151 and 406 | Population Apoptotic (%) [5]: 16.67% and 20.83% | Population Fragmented Nuclei (%) [5]: 12.14% and 10.42% | Population Healthy Nuclei (%) [5]: 77.46% and 80.31% | Population Hoechst High Intensity Objects (%) [5]: 0% | Population Membrane Permeable-Phenotype (%) [5]: 0.75% and 1.92% | Population Mitochondria Different-Phenotype (%) [5]: 11.19% and 8.17% | Population Mitotic Cells (%) [5]: 83.33% and 79.17% | Population Normal (%) [5]: 100% | Population Pyknosed Nuclei (%) [5]: 10.4% and 9.27% | Population Tubulin-Different-Phenotype (%) [5]: 27.61% and 62.5% | Total Cell Count [5]: 173 and 259 | Population Apoptotic (%) [6]: 64.71% and 51.61% | Population Fragmented Nuclei (%) [6]: 24.65% and 10.26% | Population Healthy Nuclei (%) [6]: 51.41% and 82.52% | Population Hoechst High Intensity Objects (%) [6]: 0% | Population Membrane Permeable-Phenotype (%) [6]: 1.37% and 2.82% | Population Mitotic Cells (%) [6]: 35.29% and 48.39% | Population Normal (%) [6]: 100% | Population Tubulin-Different-Phenotype (%) [6]: 49.32% and 60.73%

N#Cc1ccnc(Nc2cc(C3CCN(C4COC4)CC3)cc(N3CCC(F)(F)C3)n2)c1
Population Apoptotic (%) [1]: 14.12% and 22.64% | Population Fragmented Nuclei (%) [1]: 18.52% and 8.85% | Population Healthy Nuclei (%) [1]: 42.13% and 67.7% | Population Hoechst High Intensity Objects (%) [1]: 0% | Population Membrane Permeable-Phenotype (%) [1]: 3.3% and 2.61% | Population Mitochondria Different-Phenotype (%) [1]: 16.48% and 9.8% | Population Mitotic Cells (%) [1]: 85.88% and 77.36% | Population Normal (%) [1]: 100% | Population Pyknosed Nuclei (%) [1]: 39.35% and 23.45% | Population Tubulin-Different-Phenotype (%) [1]: 31.87% and 33.33% | Total Cell Count [1]: 216 and 226 | Population Apoptotic (%) [2]: 60.19% and 71.72% | Population Fragmented Nuclei (%) [2]: 13.02% and 15.68% | Population Healthy Nuclei (%) [2]: 36.74% and 30.81% | Population Hoechst High Intensity Objects (%) [2]: 0% and 0.54% | Population Mitochondria Different-Phenotype (%) [2]: 35.44% and 45.61% | Population Mitotic Cells (%) [2]: 39.81% and 28.28% | Population Normal (%) [2]: 100% and 99.46% | Population Pyknosed Nuclei (%) [2]: 50.23% and 53.51% | Population Tubulin-Different-Phenotype (%) [2]: 45.57% and 73.68% | Total Cell Count [2]: 215 and 186 | Population Apoptotic (%) [3]: 7.81% and 14% | Population Fragmented Nuclei (%) [3]: 19.58% and 9.81% | Population Healthy Nuclei (%) [3]: 53.75% and 66.82% | Population Hoechst High Intensity Objects (%) [3]: 0% | Population Membrane Permeable-Phenotype (%) [3]: 5.43% and 4.2% | Population Mitochondria Different-Phenotype (%) [3]: 19.38% and 23.08% | Population Mitotic Cells (%) [3]: 92.19% and 86% | Population Normal (%) [3]: 100% | Population Pyknosed Nuclei (%) [3]: 26.67% and 23.36% | Population Tubulin-Different-Phenotype (%) [3]: 29.46% and 47.55% | Total Cell Count [3]: 240 and 214 | Population Apoptotic (%) [4]: 58.59% and 84.62% | Population Fragmented Nuclei (%) [4]: 13.17% and 9.55% | Population Healthy Nuclei (%) [4]: 38.54% and 39.33% | Population Hoechst High Intensity Objects (%) [4]: 0% and 0.56% | Population Membrane Permeable-Phenotype (%) [4]: 10.13% and 20% | Population Mitochondria Different-Phenotype (%) [4]: 32.91% and 55.71% | Population Mitotic Cells (%) [4]: 41.41% and 15.38% | Population Normal (%) [4]: 100% and 99.44% | Population Pyknosed Nuclei (%) [4]: 48.29% and 51.12% | Population Tubulin-Different-Phenotype (%) [4]: 37.97% and 78.57% | Total Cell Count [4]: 205 and 179 | Population Fragmented Nuclei (%) [5]: 19.03% and 11.35% | Population Healthy Nuclei (%) [5]: 63.97% and 74.24% | Population Hoechst High Intensity Objects (%) [5]: 0% | Population Membrane Permeable-Phenotype (%) [5]: 2.53% and 2.94% | Population Mitochondria Different-Phenotype (%) [5]: 21.52% and 11.18% | Population Mitotic Cells (%) [5]: 92.86% and 57.58% | Population Normal (%) [5]: 100% | Population Pyknosed Nuclei (%) [5]: 17% and 14.41% | Population Tubulin-Different-Phenotype (%) [5]: 32.91% and 54.12% | Total Cell Count [5]: 247 and 229 | Population Apoptotic (%) [6]: 59.57% and 79.01% | Population Fragmented Nuclei (%) [6]: 13% and 11.52% | Population Healthy Nuclei (%) [6]: 44.84% and 46.07% | Population Hoechst High Intensity Objects (%) [6]: 0% and 0.52% | Population Membrane Permeable-Phenotype (%) [6]: 7% and 15.91% | Population Mitochondria Different-Phenotype (%) [6]: 36% and 20.45% | Population Mitotic Cells (%) [6]: 40.43% and 20.99% | Population Normal (%) [6]: 100% and 99.48% | Population Pyknosed Nuclei (%) [6]: 42.15% and 42.41% | Population Tubulin-Different-Phenotype (%) [6]: 37% and 56.82% | Total Cell Count [6]: 223 and 192
